Columns and labels:
[1] = system: HeLa; experiment: Cytotoxicity against human HeLa cells after 72 hrs by MTT assay; assay type: functional, cell-based
Outline: (§1)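 Cells grown with FBS, 2 mM L-glutamine, penicillin and streptomycin at 37 °C, 5% CO2, humidified. Seeded in 96-well plates on day 0 at densities set by population doubling time. Five 10-fold dilutions (10^-8 to 10^-4 mol/L), freshly prepared, then 72 h exposure, modified NCI DTP method. Three individual experiments. IC50 from dose-response curves by linear regression.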

[2] = system: MIA PaCa-2; experiment: Cytotoxicity against human MIAPaCa2 cells after 72 hrs by MTT assay; assay type: functional, cell-based; conditions: MIA PaCa-2, 72 h; outline: as §1
[3] = system: SW-620; experiment: Cytotoxicity against human SW620 cells after 72 hrs by MTT assay; assay type: functional, cell-based; conditions: SW-620, 72 h; outline: as §1
[4] = system: MCF7; experiment: Cytotoxicity against human MCF7 cells after 72 hrs by MTT assay; assay type: functional, cell-based; conditions: MCF7, 72 h; outline: as §1
[5] = system: NCI-H460; experiment: Cytotoxicity against human H460 cells after 72 hrs by MTT assay; assay type: functional, cell-based; conditions: NCI-H460, 72 h; outline: as §1
[6] = system: Calf thymus DNA; experiment: Binding affinity to calf thymus DNA assessed as change in melting temperature at compound/polynucleotide ratio 0.3 in sodium cacodylate buffer at pH 7; conditions: Bos taurus
[7] = system: Calf thymus DNA; experiment: Binding affinity to calf thymus DNA assessed as change in melting temperature at compound/polynucleotide ratio 3 in sodium cacodylate buffer at pH 7; assay type: nucleic-acid assay; conditions: Bos taurus; in the assay text read “compound/polynucleotide ratio 0.3” for “compound/polynucleotide ratio 3”
Outline: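 Thermal melting of ct-DNA, alone and with compound, in sodium cacodylate buffer pH 7.0, I = 0.05 mol dm^-3, DMSO under 1%. Absorbance at 260 nm followed against temperature, heated at 1 °C per minute. Ligand absorbance subtracted and scale normalized. Tm taken as transition midpoint, from the first-derivative maximum or graphically by tangent.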

ΔTm [6] [°C] | ΔTm [7] [°C] | Structure (SMILES) | IC50 [1] [µM] | IC50 [2] [µM] | IC50 [3] [µM] | IC50 [4] [µM] | IC50 [5] [µM]
3 |  | N#C/C(=C\c1ccc(F)cc1)c1nc2ccccc2[nH]1 | 15 | 18 | 59 | 14 | 43
 |  | N#C/C(=C\c1cccs1)c1nc2ccccc2[nH]1 | 8 | > 50 | 48 | 30 | > 50
 | 4.2 | COc1ccc(OC)c2c1cc(C#N)c1nc3ccccc3n12 | 5 | 23 | 6 | 31 | 14
 |  | N#Cc1cc2ccncc2n2c1nc1ccccc12 | 45 | 32 | 30 | 67 | 57
 |  | N#C/C(=C\c1cnc[nH]1)c1nc2ccccc2[nH]1 | 40 | 30 | 70 | 92 | > 100
 |  | CCN(CC)c1ccc(/C=C(\C#N)c2nc3ccccc3[nH]2)c(O)c1 | 3 | 3 | 10 | 2 | 11
 | 2.9 | Cc1ccc(/C=C(\C#N)c2nc3ccccc3[nH]2)cc1 | 20 | 32 | 87 | 8 | 81
 |  | COc1cccc2c1C(=O)c1c(O)c3c(c(O)c1C2=O)C[C@@](O)(C(=O)CO)C[C@@H]3O[C@H]1C[C@H](N)[C@H](O)[C@H](C)O1 [DOXORUBICIN] |  | 0.01 |  | 0.04 | 
 |  | CC(=O)Nc1ccc(/C=C(\C#N)c2nc3ccccc3[nH]2)cc1 | 3 | 48 | > 100 | 4 | > 100
 |  | N#C/C(=C\c1ccncc1)c1nc2ccccc2[nH]1 | 21 | 57 | 42 | 9 | 78
 |  | CC(=O)Nc1ccc2cc(C#N)c3nc4ccccc4n3c2c1 | 2 | 2 | 5 | 5 | 90
 |  | N#C/C(=C\c1ccc(Br)cc1)c1nc2ccccc2[nH]1 | 9 | 46 | > 50 | 19 | > 50
 |  | N#Cc1ccc2cc(C#N)c3nc4ccccc4n3c2c1 | 16 | > 50 | 14 | > 50 | 23
 |  | CN(C)c1ccc(/C=C(\C#N)c2nc3ccccc3[nH]2)cc1 | > 50 | 26 | > 50 | 4 | > 50
3 |  | COc1ccc(OC)c(/C=C(\C#N)c2nc3ccccc3[nH]2)c1 | 1 | 0.8 | 23 | 12 | 27
 |  | N#C/C(=C\c1ccco1)c1nc2ccccc2[nH]1 | 25 | 28 | > 50 | 17 | > 50
 |  | N#Cc1cc2ccsc2n2c1nc1ccccc12 | 19 | 28 | 16 | 31 | 30
 | 2.4 | Cn1ccc2cc(C#N)c3nc4ccccc4n3c21 | 0.7 | 4 | 25 | 11 | 22
 | 4.8 | Cc1ccc2cc(C#N)c3nc4ccccc4n3c2c1 | > 100 | > 100 | > 100 | 70 | > 100
 | 4.4 | N#Cc1cc2ccc(F)cc2n2c1nc1ccccc12 | 29 | 28 | 22 | 50 | 26
 |  | N#Cc1cc2ccc(Br)cc2n2c1nc1ccccc12 | 20 | > 50 | 13 | 37 | 37
 | 0.4 | Cn1cccc1/C=C(\C#N)c1nc2ccccc2[nH]1 | 0.8 | 4 | 30 | 13 | 26

Source: ChEMBL document CHEMBL1165879, “Benzimidazole derivatives related to 2,3-acrylonitriles, benzimidazo[1,2-a]quinolines and fluorenes: synthesis, antitumor evaluation in vitro and crystal structure determination” (Eur J Med Chem, 2010)
